# An excerpt weighted towards active compounds, which were near 4.2% of everything screened.
# TAAR1 agonist: human TAAR1 agonists, primary screen, Fluo-8 calcium fluorescence, CHO RD-HGA16 cells | Trace amine-associated receptor 1 (Homo sapiens), Q96RJ0 | vehicle wells 0%, saturating PEA agonist 100% | activation, % at 3 µM | 0.99% of 360,000 active | AID 624467, 2012;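 active = activation above the mean activation of all test compounds in the run plus 3 SD, cut at about 38% in these data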
# Target sequence (Q96RJ0 whole entry, looked up): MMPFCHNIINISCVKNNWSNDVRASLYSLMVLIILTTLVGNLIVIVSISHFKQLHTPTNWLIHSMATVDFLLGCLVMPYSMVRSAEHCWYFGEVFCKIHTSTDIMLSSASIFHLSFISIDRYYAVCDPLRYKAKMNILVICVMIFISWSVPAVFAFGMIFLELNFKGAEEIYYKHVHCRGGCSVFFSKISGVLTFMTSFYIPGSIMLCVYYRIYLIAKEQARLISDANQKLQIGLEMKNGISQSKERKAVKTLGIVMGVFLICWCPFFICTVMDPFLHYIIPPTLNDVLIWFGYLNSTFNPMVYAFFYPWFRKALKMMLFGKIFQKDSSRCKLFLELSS
#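 Test system: RD-HGA16 (CHO) cells co-expressing Gα16 and hTAAR1; dosing: one-point dosing at 3 µM (nominal); timing: 17-24 h seeding, 75 min 37 °C dye, 30 min RT; signal: kinetic Fluo-8 calcium fluorescence; read-out basis: % activation relative to PEA EC100 response; controls: DMSO and PEA EC100; replicates: n 1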
# TAAR1 antag: human TAAR1 antagonists, primary screen, Fluo-8 calcium fluorescence, CHO RD-HGA16 cells | Trace amine-associated receptor 1 (Homo sapiens), Q96RJ0 | 1.5% of 360,000 active | antagonist | inhibition, % at 3 µM;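 active = inhibition above a per-plate cutoff, the mean inhibition of test compounds on that plate plus 3 SD, cut at about 49% in these data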;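 note: 0% = DMSO plus EC80 beta-PEA response and 100% = DMSO alone without agonist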
#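 Test system – hTAAR1-expressing CHO RD-HGA16 cells, Gα16-coupled · Also added – β-PEA at EC80 concentration, post-compound challenge · Compound – 3 µM, single point · Incubation – dye loading 75 min at 37 °C, then 30 min room temperature · Measured by – Fluo-8 intracellular calcium dye fluorescence, real-time kinetic reads · Benchmarks – vehicle and agonist controls · Replicates – singlicate, one well per test compound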
# GalR3 antagonist: GalR3 antagonists in HEK293 cells, primary screen, cell-based, fluorescence readout | Galanin receptor type 3 (Homo sapiens), O60755 | HEK293 GalR3-CNG cAMP membrane potential fluorescence; galR3 body fused to GalR1 C-terminus | inhibition, % at 3 µM | 0.44% of 360,000 active;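 active = inhibition above the screen-wide average plus 3 SD, cut at about 13% in these data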;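 note: forskolin and galanin both at EC90 stimulate the cells; cAMP rise reported by CNG channel membrane potential dye signal; 0% = forskolin plus galanin with DMSO and 100% = forskolin alone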
# OX1R antag-1: antagonists of human orexin 1 receptor (OX1R); 1.8% of 330,000 active; OX1R-expressing cells, FRET antagonist read-out; inhibition, % at 6.6 µM; Orexin/Hypocretin receptor type 1 (Homo sapiens), O43613; AID 485270, 2010; in the data active = inhibition mostly above about 38%, no sharp cut-off; inactive = mostly below about 40%;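 note: 0% = agonist challenge alone and 100% = reference antagonist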
# Target sequence (O43613 whole entry, looked up): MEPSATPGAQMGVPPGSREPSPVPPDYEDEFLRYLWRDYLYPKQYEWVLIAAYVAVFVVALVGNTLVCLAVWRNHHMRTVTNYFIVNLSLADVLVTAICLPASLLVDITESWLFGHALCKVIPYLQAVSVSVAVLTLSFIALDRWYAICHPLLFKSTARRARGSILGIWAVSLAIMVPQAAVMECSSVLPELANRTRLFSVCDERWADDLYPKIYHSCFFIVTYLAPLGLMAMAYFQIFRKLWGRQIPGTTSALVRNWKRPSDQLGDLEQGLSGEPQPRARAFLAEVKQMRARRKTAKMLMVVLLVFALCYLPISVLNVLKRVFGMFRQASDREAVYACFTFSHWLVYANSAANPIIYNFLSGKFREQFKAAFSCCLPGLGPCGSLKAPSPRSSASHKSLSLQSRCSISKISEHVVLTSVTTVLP
# OX1R antag-2: OX1R (HCRTR1) antagonists, primary screen, fluorescence, CHO/OX1R cells, Fluo-8 calcium, orexin A; Orexin/Hypocretin receptor type 1 (Homo sapiens), O43613; inhibition, % at 5 µM; 0.43% of 330,000 active; Fluo-8 calcium fluorescence;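 active = inhibition above its plate's threshold, mean inhibition of all tested compounds on the plate plus 3 SD, cut at about 37% in these data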;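 note: 0% = orexin A challenge wells and 100% = SB-334867-A antagonist wells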
# CHO parental Ca: ATP-evoked calcium signal inhibitors, parental CHO, primary screen, counter-screen for OX1R antagonist project, cell-based, fluorescence, Fluo-8 calcium dye | inhibition, % at 5.6 µM | parental CHO-K1, ATP-induced calcium, Fluo-8 fluorescence | 0.63% of 330,000 active;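 active = inhibition above that plate's mean sample inhibition plus 3 SD, cut at about 26% in these data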;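 note: 0% = ATP-challenged DMSO wells and 100% = DMSO wells without ATP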
#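 Assay system – parental CHO cells · Reagent – ATP stimulus · Detection – intracellular calcium via Fluo-8 no-wash fluorescent dye · Evaluation – percent inhibition of ATP-evoked calcium rise, normalized to controls · Controls – ATP wells versus no-ATP DMSO wells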
# OX1R HTRF confirm: OX1R (HCRTR1) antagonists, confirmation, cell-based, HTRF; shares compounds with OX1R antag-1; OX1R-expressing cells, HTRF antagonist assay; inhibition, % at 6.6 µM; 49% of 1,800 active; in the data active = inhibition above about 55%;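 note: CHO cells expressing OX1R stimulated with orexin A at about EC80; 0% = agonist challenge alone and 100% = reference antagonist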
# CHO-K1 HTRF: signal inhibition in parental CHO-K1 cells, counter-screen for OX1R antagonist project, cell-based, HTRF; 48% of 1,800 active; HTRF counterscreen; inhibition, % at 6.6 µM; AID 493232, 2011; shares compounds with OX1R antag-1; in the data active = inhibition above about 17%;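 note: 0% = agonist challenge with vehicle and 100% = vehicle alone without agonist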
# nonsel antag count: nonselective antagonists in TAAR1 counter-screen cells, counter-screen for hTAAR1 antagonist project, cell-based, fluorescence, calcium; shares compounds with TAAR1 antag; counterscreen cell line, antagonist mode; inhibition, % at 3 µM; 77% of 2,400 active; AID 651780, 2012; in the data active = inhibition above about 22%;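 note: CHO-Ga16 host cells stimulated with ATP at an EC80 level; 0% = agonist EC80 plus vehicle and 100% = vehicle without agonist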
# TAAR1 ant conf: human TAAR1 antagonists, retest of hits, confirmation, cell-based, fluorescence | 40% of 2,400 active | inhibition, % at 3 µM | shares compounds with TAAR1 antag | TAAR1-expressing cells, fluorescence antagonist read-out; in the data active = inhibition above about 49%;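 note: CHO-Ga16 host cells challenged with agonist PEA near its EC80; 0% = agonist at EC80 plus vehicle and 100% = vehicle with no agonist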
# Ga16 ag counter: calcium activation in Ga16-expressing cells, counter-screen for TAAR1 antagonist project, cell-based, fluorescence. shares compounds with TAAR1 antag. agonist counterscreen. activation, % at 3 µM. 18% of 2,400 active; in the data active = activation above about 12%;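 note: 0% = vehicle wells and 100% = saturating stimulus response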
# TAAR1 ag counter: TAAR1 activation by candidate antagonists – cell-based, fluorescence, counter-screen for TAAR1 antagonist project; hTAAR1 cell line, agonist mode; activation, % at 3 µM; shares compounds with TAAR1 antag; 2% of 2,400 active; in the data active = activation above about 37%;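 note: CHO cells stably expressing TAAR1 with calcium dye readout; 0% = DMSO vehicle and 100% = full agonist response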
# * hit, by the source's call; / = no result shown.
SMILES,TAAR1 agonist,TAAR1 antag,GalR3 antagonist,OX1R antag-1,OX1R antag-2,CHO parental Ca,OX1R HTRF confirm,CHO-K1 HTRF,others
COc1ccc(NC(=O)c2sccc2OS(=O)(=O)N(C)C)cc1,5,21,-5,9,-16,-24,/,/,
C=CCNc1sc(C(=O)c2ccccc2)c(N)c1-c1nc2ccccc2s1,/,/,/,93*,-8,-18,35,7,
O=C1CCC(C(=O)NCc2cccnc2)N1 (configuration not stated),16,-13,-2,0,6,-1,/,/,
C/C(CC(=O)NC1CCCC1)=N\NC(=O)C1CCCCC1,1,-11,-6,/,/,/,/,/,
Cc1[nH]nc(N=Cc2c(O)n(C)c(=O)n(C)c2=O)c1-c1ccccc1,/,/,/,10,0,-5,/,/,
Cc1cc(NC(=O)CSc2nnc(COc3cccc(C)c3C)n2Cc2ccco2)no1,13,18,-4,9,0,-6,/,/,
[O-][n+]1c2ccccc2[n+]([O-])c2cc(O)ccc21,4,-26,-7,92*,-13,-4,63*,111*,
Cc1ccc(CNC(=O)CCCc2nc3ccccc3s2)cc1,-1,-8,-4,34,-12,-15,/,/,
CCn1c2ccccc2c2cc(NC(=O)COC(=O)c3cc(OC)c(OC)cc3OC)ccc21,0,16,1,80*,19,-17,89*,12,
Cc1ccc(C(=O)Nc2nnc(S(=O)(=O)Nc3ccccc3C)s2)cc1C,0,-22,/,23,-8,-4,/,/,
O=C(CCS(=O)(=O)c1cccc2nonc12)NCCc1ccccc1,21,-11,-6,87*,-28,-19,34,36*,
N=c1c(C(=O)NCC2CCCO2)cc2c(=O)n3ccccc3nc2n1C1CCCCC1 (configuration not stated),0,-15,-4,53,-9,-5,/,/,
O=C(COC(=O)c1ccc([N+](=O)[O-])s1)NCc1ccccc1,-2,7,-13,124*,-22,-5,28,18*,
NC(=O)Cc1nc(-c2ccc([N+](=O)[O-])cc2)cs1,3,4,-2,78*,-15,-3,54,33*,
CN(C)C(=O)CSc1nnc(-c2cccs2)n1-c1ccccc1,1,-23,1,14,-22,-3,/,/,
O=C(c1ccco1)N(CCCN1CCOCC1)c1nc(-c2ccc(Cl)cc2)cs1,11,14,-7,42,-38,-33,/,/,
O=C(CCN1C(=O)/C(=C/c2ccc3c(c2)OCO3)SC1=S)Nc1cccc(C(=O)O)c1,1,-12,-7,10,-5,4,/,/,
COc1ccccc1N(CC(=O)NCCSc1ccccc1)S(=O)(=O)c1ccccc1,7,76*,-5,81*,22,-23,60*,3,nonsel antag count=30*;TAAR1 ant conf=44;Ga16 ag counter=6;TAAR1 ag counter=9
CCOC(=O)C1CCCN(C2=C(NS(=O)(=O)c3ccc(Br)cc3)C(=O)c3ccccc3C2=O)C1 (configuration not stated),21,62*,4,89*,-12,-20,73*,77*,nonsel antag count=26*;TAAR1 ant conf=38;Ga16 ag counter=0;TAAR1 ag counter=12
Cc1nnc(N/N=C\c2ccc(-c3cccc(C(=O)O)c3)o2)n1N,16,-4,-9,115*,-1,1,48,33*,
O=C(C[C@@H]1NS(=O)(=O)OC2CCCCC21)c1ccccc1 (some centres not stated),6,1,-10,2,-16,-8,/,/,
CCOC(=O)C1=C2c3cc(OC)c(OC)cc3CC(C)(C)N2C(=O)C1=O,-2,-12,1,35,-20,-11,/,/,
C/C(=N/NC(=O)CN1CCN(Cc2ccccc2)CC1)c1ccc([N+](=O)[O-])cc1,-1,-14,-7,77*,-13,-10,39,29*,
c1ccc(CCCNc2ncnc3nc[nH]c23)cc1,5,8,4,21,-1,3,/,/,
O=C(Nc1ccc2nn(-c3ccccc3)nc2c1)c1ccco1,15,18,-6,95*,21,7,71*,7,
SMILES,TAAR1 agonist,TAAR1 antag,GalR3 antagonist,OX1R antag-1,OX1R antag-2,CHO parental Ca,OX1R HTRF confirm,CHO-K1 HTRF,others
COc1ccccc1CNC(=O)c1nnc(Cc2ccc(Cl)cc2)o1,0,-6,0,14,-11,-6,/,/,
O=C(Cc1n[nH]c(=O)[nH]c1=O)N/N=C/c1cccc(Cl)c1,29,8,-3,14,-8,-7,/,/,
CC1(C)OC(=O)C(=NNc2ccc(O)cc2)C(=O)O1,3,-21,2,82*,-4,23,19,24*,
O=[N+]([O-])c1ccc(-n2cccn2)c(-c2nn[nH]n2)c1,5,1,-7,108*,-13,-14,37,54*,
COc1ccccc1OCCCOc1ccc(/C=C2\SC(=O)NC2=O)cc1OC,11,82*,-11,78*,-17,-11,70*,13,nonsel antag count=34*;TAAR1 ant conf=53*;Ga16 ag counter=9;TAAR1 ag counter=5
O=C(Nc1cccc(-c2nc3ccccc3[nH]2)c1)c1ccccn1,9,51*,-6,88*,-14,-17,86*,9,nonsel antag count=19;TAAR1 ant conf=27;Ga16 ag counter=5;TAAR1 ag counter=4
O=C(CCS(=O)(=O)c1cccc2nsnc12)N1CCN(C(=O)c2ccco2)CC1,-1,-6,-1,91*,-6,6,35,53*,

# Assay outcomes deposited in PubChem BioAssay by The Scripps Research Institute Molecular Screening Center.
